In the library only some 2.9% were active in any assay of this set; here they are far more common.
SENP8 block-1: blocks the human protease SENP8. inhibition, % at 10 µM. Q96LD8. purified SENP8, Z-RLRGG-aminoluciferin cleavage, luminescence. 1.2% of 330,000 active; in the data active = inhibition above about 50%
SENP6 block: inhibitors of human SENP6 protease | inhibition, % at 10 µM | 1.8% of 330,000 active | Recombinant SENP6 catalytic domain, aminoluciferin luminescence;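 active = inhibition above about 50% at the single tested dose, limit read from the data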;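 also: plate controls were DMSO wells with enzyme for no effect and DMSO wells lacking enzyme for full effect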
SENP8 block-2: SENP8 (human) protease inhibition; inhibition, % at 20 µM; AID 602440; 0.64% of 360,000 active; Q96LD8; recombinant SENP8, Nedd8 substrate fluorescence; in the data active = inhibition mostly above about 40%, no sharp cut-off; inactive = mostly below about 27%
SENP1 inh: SENP1 (human) catalytic domain inhibition; Q9P0U3; recombinant SENP1 catalytic domain, CyPet-SUMO1-YPet FRET cleavage; inhibition, % at 10 µM; 0.21% of 360,000 active;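 active = inhibition at least 30% at 10 µM, raw YFP signal under a set limit, fluorescence ratio 0.5 to 1.5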;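 also: 0% = enzyme with DMSO and 100% = no enzyme wells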
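Compound: 10 µM single point, 0.5% DMSO; Test system: hSENP1 catalytic domain, recombinant; Timing: 50 min reaction at room temperature; Technique: FRET, CFP and YFP emission; Control set: no-enzyme wells low, DMSO-plus-enzyme wells high control.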
HSP90 refold inh: blocks HSP90-mediated luciferase refolding in reticulocyte lysate; Rabbit reticulocyte lysate, luciferase refolding luminescence, 3 h; inhibition, % at 5.6 µM; 0.91% of 290,000 active; AID 1789;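 active = inhibition above the screen-wide mean plus 3 SD, computed separately per campaign, cut at about 16% in these data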;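 also: 0% = DMSO wells and 100% = 60 µM geldanamycin wells; inhibitors lower the luminescence because luciferase stays unfolded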
SENP7 block: inhibitors of human SENP7 protease; inhibition, % at 5 µM; 1.5% of 330,000 active; recombinant SENP7, Z-RLRGG-aminoluciferin luminescence, 40 min; AID 434973; Q9BQF6;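 active = inhibition above about 50% at the single test dose, limit read from the data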;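 also: plate controls were DMSO with enzyme for no effect and no enzyme buffer wells for full effect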
HSP90 inh confirm: HSP90 inhibition, confirmation assay. shares compounds with HSP90 refold inh. rabbit reticulocyte lysate, luciferase refolding luminescence, 3 h. inhibition, % at 5.9 µM. 64% of 2,300 active; in the data active = inhibition above about 18%;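 also: 0% = vehicle wells and 100% = reference inhibitor wells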
luciferase ctr: firefly luciferase inhibition, HSP90 counter-screen; 48% of 2,300 active; purified native firefly luciferase, luminescence; inhibition, % at 5.9 µM; shares compounds with HSP90 refold inh;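 active = inhibition above the mean inhibition of all tested sample wells plus 3 SD, cut at about 10% in these data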;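 also: 0% = DMSO with luciferase and 100% = wells lacking luciferase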
Target sequence (P08659 whole entry, looked up): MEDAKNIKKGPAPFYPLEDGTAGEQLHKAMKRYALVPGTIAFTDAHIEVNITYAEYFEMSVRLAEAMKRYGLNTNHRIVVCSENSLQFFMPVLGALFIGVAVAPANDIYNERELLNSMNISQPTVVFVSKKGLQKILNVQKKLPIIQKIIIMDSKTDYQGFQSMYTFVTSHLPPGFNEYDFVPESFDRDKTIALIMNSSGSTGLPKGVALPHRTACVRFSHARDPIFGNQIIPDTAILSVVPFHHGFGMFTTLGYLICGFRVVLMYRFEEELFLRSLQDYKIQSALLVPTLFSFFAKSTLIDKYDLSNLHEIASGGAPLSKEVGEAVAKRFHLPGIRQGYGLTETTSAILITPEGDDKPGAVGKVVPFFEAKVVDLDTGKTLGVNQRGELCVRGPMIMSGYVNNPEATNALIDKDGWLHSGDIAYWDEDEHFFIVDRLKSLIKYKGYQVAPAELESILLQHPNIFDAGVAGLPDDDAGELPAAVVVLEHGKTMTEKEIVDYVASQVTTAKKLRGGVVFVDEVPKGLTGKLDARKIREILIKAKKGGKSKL
* hit, by the source's call; nt = not tested or not shown; ! = not confirmed by another sample.

SMILES | SENP8 block-1 | SENP6 block | SENP8 block-2 | SENP1 inh | HSP90 refold inh | SENP7 block | HSP90 inh confirm | luciferase ctr
O=C(Nc1ncc([N+](=O)[O-])s1)c1ccc2c(c1)OCO2 | 97* | 96* | 19 | -63 | 76* | 102* | 87* | 76*
Cc1cc(C(=O)CN2C(=O)C(=O)N(Cc3ccccc3)C2=O)c(C)n1-c1ccccc1F | 2 | 4 | 5 | -1 | 2 | 1 | nt | nt
Cc1csc(NC(=O)c2cnc3ccccc3n2)n1 | 2 | 20 | 4 | 3 | 43* | 12 | 53* | 40*
Cc1cccc(C)c1NC(=O)CN(C)C(=O)c1ccccc1C(=O)N(C)Cc1ccccc1 | -6 | -15 | 16 | 1 | 4 | -12 | nt | nt
COc1ccccc1C(=O)NC(=S)N1CCCc2ccccc21 | -3 | -6 | -116 | -47 | 18* | 6 | 20* | 13*
Cc1nnc(Sc2cc(NCCO)c([N+](=O)[O-])c3nonc23)s1 | nt | nt | 33 | -16 | 4 | nt | nt | nt
COc1ccc(-c2csc(-c3ccc(C(=O)O)cc3)n2)cc1 | -1 | -11 | -402 | -1 | 19* | 12 | 39* | 0
CC(=O)Nc1ccc(-n2c(=O)c3ccccc3c3ccccc3c2=O)cc1 | -8 | -1 | 0 | 2 | 24* | 1 | 9 | -1
CC(C)(C)/C(O)=C/c1nc2cc(Cl)ccc2oc1=O | -12 | -16 | 10 | 4 | 80* | -11 | 81* | -14
Cc1onc(-c2ccccc2Cl)c1C(=O)Nc1ccccc1O | -3 | 7 | 10 | 1 | 4 | 6 | nt | nt
c1csc(CNc2ccc3c(c2)OCCO3)c1 | nt | nt | -88 | -20 | 31* | nt | 21* | 15*
CCOC(=O)[C@@H]1[C@H]2COc3cc(OC)ccc3[C@@H]2N2C(=O)N(c3ccccc3)C(=O)[C@]12C | 1 | -2 | 6 | 2 | nt | 0 | nt | nt
Cc1ccc(-n2c(C)cc(C(=O)CSc3nncs3)c2C)cc1 | 6 | -14 | 16 | 2 | 1 | 1 | nt | nt
CC1(C)CC(=O)C/C(=N/Nc2nc3ccccc3s2)C1 | 4 | -7 | -250 | -16 | 22* | 6 | 5 | -6
CCCC(C(=O)Nc1ccc2c(C)cc(=O)oc2c1)c1ccccc1 (stereo not given) | 5 | -5 | -391 | 0 | -4 | 1 | nt | nt
COC(=O)c1ccc(-n2c(C)cc(-c3csc(NC(=O)c4ccc(S(=O)(=O)N(C)C)cc4)n3)c2C)cc1 | 7 | 7 | 13 | 6 | 25* | 6 | 24* | -9
O=C(c1ccncc1)N1CCN(S(=O)(=O)c2ccc(F)cc2)CC1 | 3 | -2 | 1 | 1 | 0 | -5 | nt | nt
Cc1nnc2sc(-c3ccc(N(C)C)cc3)nn2c1=O | 1 | -3 | -285 | -22 | 20* | 7 | 8 | -10
CN(C)c1cccc(C(=O)NCCCSc2ccccc2)c1 | -6 | -3 | -382 | 1 | -1 | 0 | nt | nt
COc1ccc(C)cc1NC(=O)c1nn(C)cc1Br | -5 | -33 | 10 | 1 | 7 | -6 | nt | nt
O=S(=O)(Nc1cc(Sc2ncn[nH]2)c(O)c2ccccc12)c1ccccc1 | 25 | 79* | 31 | 3 | 93* | 72* | 7 | 9.4*
O=C(c1ccccc1)c1ccc2ccccc2c1 | nt | nt | 15 | 2 | nt | nt | nt | nt
CC1=NN(c2ccc(C(=O)O)cc2)C(=O)/C1=C\c1ccc(OC(=O)c2cccs2)cc1 | -4 | 8 | 61* | 3 | 26* | 36 | 5 | 17*
O=C(Nc1ccccc1C(=O)N1CCCC1)c1ccccc1 | -1 | -5 | 2 | 2 | 27* | -3 | -3 | -5
CC1CCC/C(=C\Nc2ccc(C(=O)O)cc2)C1=O (stereo not given) | 39 | 41 | 11 | 0 | 37* | 18 | 61* | 22*
SMILES | SENP8 block-1 | SENP6 block | SENP8 block-2 | SENP1 inh | HSP90 refold inh | SENP7 block | HSP90 inh confirm | luciferase ctr
C(=C\c1ccco1)/c1nc2ccccc2[nH]1 | 10 | -11 | -348 | -30 | 2 | -1 | nt | nt
CC1CCN(C2=NC(=O)/C(=C/c3ccccc3F)S2)CC1 | -39 | -51 | 14 | 1 | 23* | -45 | 35* | 14*
Cc1nc(NC(=O)c2ccc(F)cc2)sc1C(=O)Nc1ccc2c(c1)CCC2 | -13 | 4 | -15 | 0 | 39* | 45 | 46* | -17
O=C(Nc1ccc(N2CCCC(O)C2)cc1)c1snc2c(=O)[nH]cnc12 (stereo not given) | -1 | -9 | 6 | 1 | 19* | -4 | 15 | -4
CC(C)c1ccc(-n2cccc2/C=C2/C(=N)N3C=CSC3=NC2=O)cc1 | -11 | -10 | -4 | -34 | 32* | -7 | 22* | 3
CC(=O)NCCNc1nc2cc(-c3cscc3C)sc2c(=O)n1C | nt | nt | -64 | -3 | nt | nt | nt | nt
Cc1ncc(C[n+]2csc(CCOC(=O)C34CC5CC(CC(C5)C3)C4)c2C)c(N)n1 | 1 | -4 | -5 | 0 | 50* | -1 | 1 | -4
Cc1nc2cc(NC(=O)NC(C)(C)C)ccc2n1C | 1 | 6 | 23 | 0 | 0 | 1 | nt | nt
Cc1ccccc1OCC(=O)Nc1sc(C(=O)Nc2cccc(C)c2C)c(C)c1C#N | -8 | -12 | -12 | -14 | 1 | 5 | nt | nt
CC(C)c1ccc(NC(=O)C[n+]2ccn(C3=C([O-])c4ccccc4C3=O)c2)cc1 | 7 | 36 | 24 | -1 | 4 | 16 | nt | nt
Cc1nnsc1S(=O)c1ccc(Cl)c(Cl)c1 (stereo not given) | 2 | -2 | 15 | 1 | -2 | 0 | nt | nt
COc1ccc(C(=O)NNC(=O)C(=O)NC2CCCCC2)cc1 | -9 | -6 | 3 | 1 | 19* | 2 | 0 | -1
COc1ccccc1N1CC(C(=O)Nc2nnc(SCC(=O)N3CCOCC3)s2)CC1=O (stereo not given) | -2 | -3 | 13 | 1 | 3 | -4 | nt | nt
CC(=O)c1coc2c1cc(O)c1ccccc12 | -8 | 3 | 16 | -4 | 4 | 11 | nt | nt
O=C1NC2(CCCCCC2)C(=O)N1Cc1ccccc1Cl | -1 | -38 | 25 | -3 | 14 | -4 | nt | nt
C(=N\Nc1ccccn1)/c1c[nH]c2ccccc12 | 6 | 18 | -148 | -3 | 0 | -8 | nt | nt
CC1CCN(S(=O)(=O)c2nnc(NC(=O)c3cccc([N+](=O)[O-])c3)s2)CC1 | -5 | 7 | 24 | 1 | -5 | 1 | nt | nt
CCOC(=O)NC1Cc2ccccc2C1Sc1ccccn1 (stereo not given) | -1 | 4 | 8 | 2 | 44* | 5 | -6 | -13
CCN(CC)c1ccc(SS(=O)(=O)O)cc1 | -1 | -1 | 24 | 3 | 25*! | 13 | 69* | -9
Oc1ccc(C=Nc2ccc(N3CCOCC3)cc2)c(O)c1 | -23 | -2 | 0 | 39 | 5 | 2 | nt | nt
O=C(COC(=O)c1c[nH]c2ccccc12)NC1CCCCC1 | 4 | 2 | 11 | 1 | nt | -1 | nt | nt
CCCOc1ccc(/C=N/NC(=S)Nc2ccccc2[N+](=O)[O-])c(O)c1 | nt | nt | nt | nt | 75* | nt | 75* | 21*
COc1ccc2c(c1OC)C(=O)N1c3ccccc3COC21 (stereo not given) | -2 | 17 | 24 | -1 | 3 | 8 | nt | nt

From PubChem
